{"source": "ChEMBL document CHEMBL4811254", "about": "“Beyond Basicity: Discovery of Nonbasic DENV-2 Protease Inhibitors with Potent Activity in Cell Culture” (J Med Chem, 2021)", "key": {"[1]": {"system": "Huh-7", "experiment": "Cytotoxicity against human Huh-7 cells assessed as reduction in cell viability at 10 uM incubated for 48 hrs by CellTiter-Blue assay", "type": "cell-based", "conditions": "huh-7, 48 h", "in_short": "(§1)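 Viability by CellTiter-Blue in HeLa or Huh-7 cells exposed to compound dilutions. Plates run in parallel with the reporter assay (HeLa) or the virus titer assay (Huh-7).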"}, "[2]": {"experiment": "Cytotoxicity against human HeLa cells assessed as reduction in cell viability incubated for 24 hrs by CellTiter-Blue assay", "type": "cell-based", "in_short": "as §1"}, "[3]": {"experiment": "Passive membrane permeability of the compound in phosphate buffered saline at 200 uM incubated for 5 hrs by PAMPA assay based HPLC analysis", "type": "ADME", "conditions": "pampa, 5 h, 200 µM", "in_short": "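Precoated trilayer PAMPA, 5 h incubation. Acceptor and donor concentrations measured after 5 h. Permeability and mass retention calculated by a literature method.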"}, "[4]": {"system": "dengue virus type 2", "experiment": "Antiviral activity against DENV2 infected in human Huh7 cells assessed as reduction in virus titer in cell supernatant by measuring inhibition of plaque formation using VeroE6 cells at 10 uM preincubated with viral infected Huh7 cells for 48 hrs and measured following infection of VeroE6 cells with supernatants for 7 days by plaque assay based crystal violet staining analysis", "type": "functional", "conditions": "Huh-7, 216 h, time 9 day"}, "[5]": {"molecular_target": "Genome polyprotein (dengue virus type 2) (UniProt P29990)", "experiment": "Inhibition of NS2B-NS3 protease in DENV2proHeLa system assessed as inhibition of luciferase signal at 12.5 uM incubated for 24 hrs by luciferase reporter gene assay", "type": "cell-based", "conditions": "HeLa", "in_short": "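Stable DENV2proHeLa cells seeded at 2 × 10⁴/well and dosed immediately, then incubated 24 h at 37 °C. Cells lysed 15 min at room temperature. Luciferase read with coelenterazine (2.75 μM in PBS) injection, luminescence 5 s. Triplicates; percent inhibition calculated relative to untreated control; background from cell-free wells.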"}, "[6]": {"molecular_target": "Genome polyprotein (dengue virus type 2, UniProt P29990)", "experiment": "Inhibition of NS2B-NS3 protease in DENV2proHeLa system assessed as inhibition of luciferase signal incubated for 24 hrs by luciferase reporter gene assay", "type": "cell-based, HeLa", "in_short": "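HeLa cells stably carrying the reporter system, 2 × 10⁴ per well, given inhibitor at seeding and held 24 h at 37 °C. Cells lysed 15 min at room temperature. Luciferase read for 5 s after injecting coelenterazine (2.75 μM in PBS). Triplicate wells per concentration; percent inhibition taken against untreated cells. EC50/EC90 from 4-parameter dose-response fit, background from cell-free wells subtracted.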"}, "[7]": {"molecular_target": "Trypsin (Homo sapiens) (UniProt P07477+P07478+P35030)", "experiment": "Inhibition of trypsin (unknown origin) using Boc-Val-Pro-Arg-AMC as substrate at 50 uM preincubated with enzyme for 15 mins followed by substrate addition and measured for 15 mins by fluorimetric assay", "type": "protein assay", "conditions": "time 30.0 min"}, "[8]": {"molecular_target": "Prothrombin (Homo sapiens) (UniProt P00734)", "experiment": "Inhibition of thrombin in human plasma using Boc-Val-Pro-Arg-AMC as substrate at 25 uM preincubated with enzyme for 15 mins followed by substrate addition and measured for 15 mins by fluorimetric assay", "type": "cell-free", "conditions": "time 30.0 min"}}, "note": "The source made the active and inactive calls. The rule behind the calls is not given here."}
{"smiles": "CCCCCC(=O)N[C@H](C(=O)NCc1ccc(C(N)=O)cc1)c1ccc(OCc2ccccc2)cc1", "values": [{"measurement": "Activity", "setting": "[1]", "value": "< 20", "unit": "%"}, {"measurement": "CC50 at 24 h", "setting": "[2]", "value": "> 100", "unit": "µM"}, {"measurement": "permeability", "setting": "[3]", "value": "Impermeable"}, {"measurement": "inhibition at 10 µM", "setting": "[4]", "value": 34, "unit": "%"}, {"measurement": "inhibition", "setting": "[5]", "value": 66, "unit": "%"}, {"measurement": "EC50", "setting": "[6]", "value": 6.3, "unit": "µM"}, {"measurement": "inhibition", "setting": "[7]", "value": "inactive"}, {"measurement": "inhibition", "setting": "[8]", "value": "inactive"}]}
